Residues, ends and D or L forms follow the SMILES beside them. *: point of attachment. X1 = CC1(C)N(O)C(c2ccc(OCC(=O)*)cc2)=[N+]([O-])C1(C)C
How the values were obtained:
[1] = species on record: Oryctolagus cuniculus; assay: Fibrinolytic activity (0.2 ug) determined in fibrinogen-agarose mixture coagulated with […] of thrombin; format: functional
How it was run: (§1)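 Plates were cast from equal volumes of 0.3% rabbit fibrinogen and 0.95% agarose, both in 50 mM sodium barbiturate buffer (pH 7.8), clotted with thrombin (100 IU/mL) and held 30 min at 4 °C. Wells 5 mm across were punched and loaded with 30 µL of saline, urokinase or test agent. Fibrinolysis was expressed as lysis area.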

[2] = species on record: Oryctolagus cuniculus; assay: Fibrinolytic activity (0.4 ug) determined in fibrinogen-agarose mixture coagulated with […] of thrombin; format: functional; how it was run: as §1
[3] = species on record: Oryctolagus cuniculus; assay: Fibrinolytic activity (0.8 ug) determined in fibrinogen-agarose mixture coagulated with […] of thrombin; format: functional; how it was run: as §1
[4] = species on record: Rattus norvegicus; assay: Concentration of compound (1 umol/L) required to inhibit acetylcholine-induced vasorelaxation of rat aortic strip relative to control; format: functional, Aorta
[5] = species on record: Rattus norvegicus; assay: Concentration of compound (0.1 umol/L) required to inhibit acetylcholine-induced vasorelaxation of rat aortic strip relative to control; format: functional, Aorta
[6] = species on record: Rattus norvegicus; assay: Concentration of compound (0.01 umol/L) required to inhibit acetylcholine-induced vasorelaxation of rat aortic strip relative to control; format: functional, Aorta
[7] = tested on: PC-12; assay: Free radical scavenging activity of compound (25 uM) evaluated against […] in PC12 cells; format: functional, cell-based; settings: Rattus norvegicus
[8] = tested on: PC-12; assay: Free radical scavenging activity of compound (25 uM) evaluated against hydrogen peroxide in PC12 cells; format: functional, cell-based; settings: Rattus norvegicus
How it was run: (§2)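 PC12 cells were grown in DMEM with 10% heat-inactivated horse serum, 5% FBS and 1.0 mM pyruvate at 37 °C and 5% CO₂. Cells were seeded at 20 000/well on poly-L-lysine and attached 24 h, then pretreated 1 h with 12.5–200 µM compound. Insults were: NO, 2 mM nitroprusside for 2 h, then 14 h in fresh medium; H₂O₂, 1 mM for 1 h; OH, 1 mM H₂O₂/30 µM Fe(II) for 1 h. Survival was read by MTT.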

[9] = species on record: Oryctolagus cuniculus; assay: Effect (0.6 ug) on euglobulin clot lysis time determined using rabbit euglobulin; format: functional
How it was run: (§3)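 Rabbit plasma was diluted 1:20 in distilled water and precipitated at pH 5.7 with 0.25% acetic acid for 30 min at 4 °C. It was spun at 2000g for 15 min, and the euglobulin pellet was resuspended to the original plasma volume in 50 mM sodium barbiturate buffer (pH 7.8; 1.66 mM CaCl₂, 0.68 mM MgCl₂, 93.96 mM NaCl). Saline, urokinase or test agent was added to the clots, and time to clot lysis was read in a microplate.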

[10] = species on record: Oryctolagus cuniculus; assay: Effect (1.1 ug) on euglobulin clot lysis time determined using rabbit euglobulin; format: functional; how it was run: as §3
[11] = species on record: Oryctolagus cuniculus; assay: Effect (2.2 ug) on euglobulin clot lysis time determined using rabbit euglobulin; format: functional; how it was run: as §3
[12] = tested on: PC-12; assay: Free radical scavenging activity of compound (25 uM) evaluated against OH in PC12 cells; format: functional, cell-based; settings: Rattus norvegicus; how it was run: as §2
[13] = tested on: Rattus norvegicus; assay: Thrombolytic activity (15.0 umol/kg) expressed as the reduction of thrombus mass determined in male wistar rats; format: functional
How it was run: (§4)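 Male Wistar rats (200–300 g) were anesthetized with pentobarbital sodium (80.0 mg/kg i.p.). A steel helix was left for 15 min in 1.0 mL of carotid blood, then weighed. It was placed in a heparin-filled (50 IU/mL) polyethylene shunt into the left jugular vein. Heparin and then the test agent were injected through the shunt. Blood circulated 90 min, the helix was reweighed, and thrombus mass reduction was recorded (ANOVA).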

[14] = tested on: Rattus norvegicus; assay: Thrombolytic activity (5.0 umol/kg) expressed as the reduction of thrombus mass determined in male wistar rats; format: functional; how it was run: as §4
[15] = tested on: Rattus norvegicus; assay: Thrombolytic activity (10.0 umol/kg) expressed as the reduction of thrombus mass determined in male wistar rats; format: functional; how it was run: as §4
[16] = tested on: PC-12; assay: Free radical scavenging activity of compound (200 uM) evaluated against […] in PC12 cells; format: functional, cell-based; settings: Rattus norvegicus
[17] = species on record: Oryctolagus cuniculus; assay: Effect (2.3 ug) on euglobulin clot lysis time determined using rabbit euglobulin; format: functional; how it was run: as §3
[18] = tested on: PC-12; assay: Free radical scavenging activity of compound (200 uM) evaluated against OH in PC12 cells; format: functional, cell-based; settings: Rattus norvegicus; how it was run: as §2
[19] = tested on: PC-12; assay: Free radical scavenging activity of compound (200 uM) evaluated against hydrogen peroxide in PC12 cells; format: functional, cell-based; settings: Rattus norvegicus; how it was run: as §2
[20] = tested on: Rattus norvegicus; assay: Thrombolytic activity (1 umol/kg) expressed as the reduction of thrombus mass determined in male wistar rats; format: functional; how it was run: as §4
[21] = tested on: Rattus norvegicus; assay: Thrombolytic activity (5 umol/kg) expressed as the reduction of thrombus mass determined in male wistar rats; format: functional; how it was run: as §4
[22] = tested on: Rattus norvegicus; assay: Thrombolytic activity (10 umol/kg) expressed as the reduction of thrombus mass determined in male wistar rats; format: functional; how it was run: as §4
[23] = species on record: Oryctolagus cuniculus; assay: Fibrinolytic activity (1.4 ug) determined in fibrinogen-agarose mixture coagulated with […] of thrombin; format: functional; how it was run: as §1
[24] = species on record: Oryctolagus cuniculus; assay: Effect (1.4 ug) on euglobulin clot lysis time determined using rabbit euglobulin; format: functional; how it was run: as §3
[25] = species on record: Oryctolagus cuniculus; assay: Fibrinolytic activity (5 IU)) determined in fibrinogen-agarose mixture coagulated with […] of thrombin; format: functional; how it was run: as §1
[26] = species on record: Oryctolagus cuniculus; assay: Effect (5 IU) on euglobulin clot lysis time determined using rabbit euglobulin; format: functional; how it was run: as §3
[27] = tested on: Rattus norvegicus; assay: Thrombolytic activity (20 000 IU/kg) expressed as the reduction of thrombus mass determined in male wistar rats; format: functional, organism-based; how it was run: as §4
[28] = tested on: PC-12; assay: Free radical scavenging activity of compound (12.5 uM) evaluated against OH in PC12 cells; format: functional, cell-based; settings: Rattus norvegicus; how it was run: as §2
[29] = tested on: PC-12; assay: Free radical scavenging activity of compound (12.5 uM) evaluated against nitric oxide in PC12 cells; format: functional, cell-based; settings: Rattus norvegicus; how it was run: as §2
[30] = species on record: Oryctolagus cuniculus; assay: Effect (0.8 ug) on euglobulin clot lysis time determined using rabbit euglobulin; format: functional; how it was run: as §3
[31] = tested on: PC-12; assay: Free radical scavenging activity of compound (12.5 uM) evaluated against hydrogen peroxide in PC12 cells; format: functional, cell-based; settings: Rattus norvegicus; how it was run: as §2
[32] = species on record: Rattus norvegicus; assay: Concentration of compound (1 uM) required to inhibit acetylcholine-induced vasorelaxation of rat aortic strip relative to control; format: functional, Aorta
[33] = species on record: Oryctolagus cuniculus; assay: Fibrinolytic activity (0.7 ug) determined in fibrinogen-agarose mixture coagulated with […] of thrombin; format: functional; how it was run: as §1
[34] = tested on: PC-12; assay: Free radical scavenging activity of compound (50 uM) evaluated against […] in PC12 cells; format: functional, cell-based; settings: Rattus norvegicus
[35] = species on record: Oryctolagus cuniculus; assay: Effect (2.1 ug) on euglobulin clot lysis time determined using rabbit euglobulin; format: functional; how it was run: as §3
[36] = tested on: PC-12; assay: Free radical scavenging activity of compound (50 uM) evaluated against OH in PC12 cells; format: functional, cell-based; settings: Rattus norvegicus; how it was run: as §2
[37] = tested on: PC-12; assay: Free radical scavenging activity of compound (50 uM) evaluated against hydrogen peroxide in PC12 cells; format: functional, cell-based; settings: Rattus norvegicus; how it was run: as §2
[38] = species on record: Oryctolagus cuniculus; assay: Fibrinolytic activity (1.5 ug) determined in fibrinogen-agarose mixture coagulated with […] of thrombin; format: functional; how it was run: as §1
[39] = species on record: Oryctolagus cuniculus; assay: Effect (1.5 ug) on euglobulin clot lysis time determined using rabbit euglobulin; format: functional; how it was run: as §3
[40] = species on record: Oryctolagus cuniculus; assay: Fibrinolytic activity (1.3 ug) determined in fibrinogen-agarose mixture coagulated with […] of thrombin; format: functional; how it was run: as §1
[41] = species on record: Oryctolagus cuniculus; assay: Effect (1.3 ug) on euglobulin clot lysis time determined using rabbit euglobulin; format: functional; how it was run: as §3

## C[C@H](NC(=O)COc1ccc(C2=[N+]([O-])C(C)(C)C(C)(C)N2O)cc1)C(=O)N[C@@H](CCCN=C(N)N)C(=O)N1CCC[C@H]1C(=O)N[C@@H](C)C(=O)N[C@@H](CCCCN)C(=O)O (X1-ARPAK-OH)
[1]
  Lysis area: 172.33 mm.mm
[2]
  Lysis area: 194.54 mm.mm
[3]
  Lysis area: 215.23 mm.mm
[4]
  Inhibition: 92.9%
[5]
  Inhibition: 78.6%
[6]
  Inhibition: 66.8%
[7]
  EC50: 89.1 µM
[8]
  EC50: 28.1 µM
[9]
  ECLT: 145.61 min
[10]
  ECLT: 123.32 min
[11]
  ECLT: 104.12 min
[12]
  EC50: 98.1 µM
[13]
  Reduction: 26.88 mg
[14]
  Reduction: 16.27 mg
[15]
  Reduction: 19.91 mg

## C[C@H](NC(=O)[C@@H]1CCCN1C(=O)[C@H](CCCN=C(N)N)NC(=O)[C@H](CCC(N)=O)NC(=O)COc1ccc(C2=[N+]([O-])C(C)(C)C(C)(C)N2O)cc1)C(=O)N[C@@H](CCCCN)C(=O)O (X1-QRPAK-OH)
[1]
  Lysis area: 195.38 mm.mm
[2]
  Lysis area: 215.12 mm.mm
[3]
  Lysis area: 230.15 mm.mm
[4]
  Inhibition: 95.6%
[5]
  Inhibition: 80.1%
[6]
  Inhibition: 68.3%
[16]
  EC50: 91.8 µM
[9]
  ECLT: 136 min
[10]
  ECLT: 117.96 min
[17]
  ECLT: 100.09 min
[18]
  EC50: 94.2 µM
[19]
  EC50: 74.6 µM
[20]
  Reduction: 16.4 mg
[21]
  Reduction: 20.43 mg
[22]
  Reduction: 28.85 mg

## C[C@H](N)C(=O)N[C@@H](CCCN=C(N)N)C(=O)N1CCC[C@H]1C(=O)N[C@@H](C)C(=O)N[C@@H](CCCCN)C(=O)O (H-ARPAK-OH)
[23]
  Lysis area: 212.78 mm.mm
[4]
  Inhibition: 9.5%
[24]
  ECLT: 96.38 min
[15]
  Reduction: 18.54 mg

## UROKINASE
[25]
  Lysis area: 224 mm.mm
[26]
  ECLT: 126 min
[27]
  Reduction: 25.4 mg

## CC1(C)N(O)C(c2ccc(OCC(=O)O)cc2)=[N+]([O-])C1(C)C
[3]
  Lysis area: 23.96 mm.mm
[28]
  EC50: 99.9 µM
[29]
  EC50: 91.2 µM
[30]
  ECLT: 218.56 min
[31]
  EC50: 30.2 µM
[32]
  Inhibition: 99.2%
[15]
  Reduction: 15.89 mg

## C[C@H](NC(=O)[C@@H]1CCCN1C(=O)[C@H](CCCN=C(N)N)NC(=O)CNC(=O)COc1ccc(C2=[N+]([O-])C(C)(C)C(C)(C)N2O)cc1)C(=O)N[C@@H](CCCCN)C(=O)O (X1-GRPAK-OH)
[1]
  Lysis area: 175.04 mm.mm
[2]
  Lysis area: 196.87 mm.mm
[33]
  Lysis area: 217.35 mm.mm
[4]
  Inhibition: 96%
[5]
  Inhibition: 80.9%
[6]
  Inhibition: 69.3%
[34]
  EC50: 92.3 µM
[35]
  ECLT: 105.01 min
[9]
  ECLT: 147.22 min
[10]
  ECLT: 126.51 min
[36]
  EC50: 95.4 µM
[37]
  EC50: 25.4 µM
[13]
  Reduction: 26.64 mg
[14]
  Reduction: 16.34 mg
[15]
  Reduction: 19.7 mg

## C[C@H](NC(=O)[C@@H]1CCCN1C(=O)[C@H](CCCN=C(N)N)NC(=O)[C@@H](N)CCC(N)=O)C(=O)N[C@@H](CCCCN)C(=O)O (H-QRPAK-OH)
[38]
  Lysis area: 223.99 mm.mm
[4]
  Inhibition: 8.9%
[39]
  ECLT: 93.01 min
[15]
  Reduction: 21.17 mg

## C[C@H](NC(=O)[C@@H]1CCCN1C(=O)[C@H](CCCN=C(N)N)NC(=O)CN)C(=O)N[C@@H](CCCCN)C(=O)O (H-GRPAK-OH)
[40]
  Lysis area: 230.54 mm.mm
[4]
  Inhibition: 9.2%
[41]
  ECLT: 91.09 min
[15]
  Reduction: 25.82 mg

Reference: ChEMBL document CHEMBL1145150, “Synthesis and biological activity of nitronyl nitroxide containing peptides” (J Med Chem, 2005)
